{
  "source": "ChEMBL document CHEMBL1135143",
  "about": "“Discovery and evaluation of N-(triazin-1,3,5-yl) phenylalanine derivatives as VLA-4 integrin antagonists” (Bioorg Med Chem Lett, 2002)",
  "data": [
    {"system": "not listed separately", "test": "Compound was evaluated for rate of clearance by using IPRL (Isolated Perfused Rat Liver)", "type": "ADME", "units": {"k el": "s⁻¹"}, "values": [
      {"compound": "COc1nc(N[C@@H](Cc2ccc(NC(=O)c3c(Cl)cncc3Cl)cc2)C(=O)O)nc(Oc2ccccc2)n1", "k el": 0.000167},
      {"compound": "COc1nc(N[C@@H](Cc2ccc(NC(=O)c3c(F)cccc3C(F)(F)F)cc2)C(=O)O)nc(OC)n1", "k el": 0.000167},
      {"compound": "CCCNc1nc(N[C@@H](Cc2ccc(NC(=O)c3c(Cl)cncc3Cl)cc2)C(=O)O)nc(OC)n1", "k el": 0.000667},
      {"compound": "O=C(Nc1ccc(C[C@H](NC(=O)c2c(Cl)cncc2Cl)C(=O)O)cc1)c1c(Cl)cncc1Cl", "k el": 0.00108},
      {"compound": "COc1nc(NCCO)nc(N[C@@H](Cc2ccc(NC(=O)c3c(Cl)cncc3Cl)cc2)C(=O)O)n1", "k el": 0.0005},
      {"compound": "COc1nc(N[C@@H](Cc2ccc(OCc3c(Cl)cccc3Cl)cc2)C(=O)O)nc(OC)n1", "k el": 0.000611},
      {"compound": "O=C(Nc1ccc(C[C@H](Nc2ccc([N+](=O)[O-])cn2)C(=O)O)cc1)c1c(Cl)cncc1Cl", "k el": 0.000278},
      {"compound": "CCCOc1nc(N[C@@H](Cc2ccc(NC(=O)c3c(Cl)cncc3Cl)cc2)C(=O)O)nc(OC)n1", "k el": 0.000639},
      {"compound": "COc1nc(N[C@@H](Cc2ccc(NC(=O)c3c(Cl)cncc3Cl)cc2)C(=O)O)nc(N2CCNCC2)n1", "k el": 0.000583},
      {"compound": "COc1nc(N[C@@H](Cc2ccc(NC(=O)c3c(Cl)cncc3Cl)cc2)C(=O)O)nc(OC)n1", "k el": 0.000306},
      {"compound": "CCCOc1nc(N[C@@H](Cc2ccc(NC(=O)c3c(Cl)cncc3Cl)cc2)C(=O)O)nc(OCCC)n1", "k el": "5.56e-05"},
      {"compound": "O=C(Nc1ccc(C[C@H](Nc2cc(Cl)ncn2)C(=O)O)cc1)c1c(Cl)cncc1Cl", "k el": 0.000583},
      {"compound": "COc1nc(N[C@@H](Cc2ccc(NC(=O)c3c(Cl)cncc3Cl)cc2)C(=O)O)nc(N2CCC(C(=O)O)CC2)n1", "k el": 0.000583},
      {"compound": "COc1nc(N[C@@H](Cc2ccc(NC(=O)c3c(Cl)cccc3Cl)cc2)C(=O)O)nc(OC)n1", "k el": 0.000194},
      {"compound": "COc1nc(N[C@@H](Cc2ccc(NC(=O)c3c(Cl)cncc3Cl)cc2)C(=O)O)nc(N(C)C)n1", "k el": 0.000306},
      {"compound": "CC(=O)N1CSC[C@@H]1C(=O)N[C@@H](Cc1ccc(NC(=O)c2c(Cl)cncc2Cl)cc1)C(=O)O", "k el": 0.00103}
    ]},
    {"molecular_target": "T1, Integrin alpha-4/beta-1 (Homo sapiens, UniProt P05556+P13612)", "T1 sequence (P05556 whole entry)": "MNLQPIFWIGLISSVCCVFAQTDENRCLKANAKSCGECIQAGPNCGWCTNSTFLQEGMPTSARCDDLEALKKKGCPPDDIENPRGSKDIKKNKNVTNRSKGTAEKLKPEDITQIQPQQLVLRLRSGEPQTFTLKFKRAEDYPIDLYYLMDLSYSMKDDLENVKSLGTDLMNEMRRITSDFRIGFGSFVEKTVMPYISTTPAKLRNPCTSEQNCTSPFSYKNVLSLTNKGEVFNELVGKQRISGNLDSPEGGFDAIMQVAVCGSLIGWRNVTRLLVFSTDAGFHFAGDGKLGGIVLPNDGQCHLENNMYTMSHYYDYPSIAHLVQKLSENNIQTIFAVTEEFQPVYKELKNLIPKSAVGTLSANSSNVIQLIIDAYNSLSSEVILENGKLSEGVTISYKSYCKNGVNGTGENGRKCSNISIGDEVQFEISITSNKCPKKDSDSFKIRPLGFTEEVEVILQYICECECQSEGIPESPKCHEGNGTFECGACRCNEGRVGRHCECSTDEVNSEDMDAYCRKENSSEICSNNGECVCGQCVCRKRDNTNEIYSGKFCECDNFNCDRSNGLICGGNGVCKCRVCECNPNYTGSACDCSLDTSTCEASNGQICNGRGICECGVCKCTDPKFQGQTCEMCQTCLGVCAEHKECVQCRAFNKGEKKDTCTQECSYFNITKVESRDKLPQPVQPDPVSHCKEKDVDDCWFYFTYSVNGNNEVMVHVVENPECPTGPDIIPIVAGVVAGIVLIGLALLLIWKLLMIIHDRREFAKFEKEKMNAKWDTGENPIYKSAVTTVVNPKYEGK", "T1 sequence (P13612 whole entry)": "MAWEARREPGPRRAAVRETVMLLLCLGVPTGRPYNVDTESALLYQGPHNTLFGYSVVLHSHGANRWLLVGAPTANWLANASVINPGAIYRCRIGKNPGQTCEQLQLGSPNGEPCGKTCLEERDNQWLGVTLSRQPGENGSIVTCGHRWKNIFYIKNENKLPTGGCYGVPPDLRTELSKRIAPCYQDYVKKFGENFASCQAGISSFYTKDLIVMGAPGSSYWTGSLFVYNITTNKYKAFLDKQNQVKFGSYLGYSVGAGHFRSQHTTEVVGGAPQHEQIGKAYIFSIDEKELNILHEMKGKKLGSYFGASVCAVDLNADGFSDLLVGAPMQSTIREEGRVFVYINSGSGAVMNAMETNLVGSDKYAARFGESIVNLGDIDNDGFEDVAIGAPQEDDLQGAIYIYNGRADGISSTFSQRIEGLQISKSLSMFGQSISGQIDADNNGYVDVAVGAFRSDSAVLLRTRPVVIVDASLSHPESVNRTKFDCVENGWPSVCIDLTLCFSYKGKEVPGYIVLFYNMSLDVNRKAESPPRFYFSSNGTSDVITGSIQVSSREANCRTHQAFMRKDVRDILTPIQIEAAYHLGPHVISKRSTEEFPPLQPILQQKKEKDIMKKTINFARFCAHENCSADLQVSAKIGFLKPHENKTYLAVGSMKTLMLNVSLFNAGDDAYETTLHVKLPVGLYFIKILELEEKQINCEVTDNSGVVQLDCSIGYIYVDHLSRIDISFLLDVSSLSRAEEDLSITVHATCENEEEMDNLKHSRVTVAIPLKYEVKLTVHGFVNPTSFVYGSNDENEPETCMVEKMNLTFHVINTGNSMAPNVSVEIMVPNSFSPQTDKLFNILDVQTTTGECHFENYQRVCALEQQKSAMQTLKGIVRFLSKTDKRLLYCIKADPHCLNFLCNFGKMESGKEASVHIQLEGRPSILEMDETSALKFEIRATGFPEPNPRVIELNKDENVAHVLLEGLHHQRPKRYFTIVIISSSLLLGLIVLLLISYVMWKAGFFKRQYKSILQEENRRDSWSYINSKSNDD", "test": "Inhibition of VLA-4 from HL60 lysate in a protein-based ligand binding assay.", "outline": "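Compounds titrated into two-domain VCAM-Fc-Ig solution, then added to VLA-4-coated wells; TBS, 1% BSA, 1 mM MnCl2, 0.1% Tween, 2 h room temperature. After washing, bound VCAM detected with peroxidase-coupled anti-human Fc.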", "units": {"IC50": "nM"}, "values": [
      {"compound": "CCN(CC)c1nc(N[C@@H](Cc2ccc(NC(=O)c3c(Cl)cncc3Cl)cc2)C(=O)O)nc(OC)n1", "IC50": 70},
      {"compound": "COc1nc(N[C@@H](Cc2ccc(NC(=O)c3c(Cl)cncc3Cl)cc2)C(=O)O)nc(Oc2ccccc2)n1", "IC50": 30},
      {"compound": "COc1nc(N[C@@H](Cc2ccc(NC(=O)c3c(F)cccc3C(F)(F)F)cc2)C(=O)O)nc(OC)n1", "IC50": 50},
      {"compound": "COc1nc(N[C@@H](Cc2ccc(NC(=O)c3c(Cl)cncc3Cl)cc2)C(=O)O)nc(N2CCOCC2)n1", "IC50": 14},
      {"compound": "CCCNc1nc(N[C@@H](Cc2ccc(NC(=O)c3c(Cl)cncc3Cl)cc2)C(=O)O)nc(OC)n1", "IC50": 25},
      {"compound": "O=C(Nc1ccc(C[C@H](NC(=O)c2c(Cl)cncc2Cl)C(=O)O)cc1)c1c(Cl)cncc1Cl", "IC50": 0.9},
      {"compound": "COc1nc(NCCO)nc(N[C@@H](Cc2ccc(NC(=O)c3c(Cl)cncc3Cl)cc2)C(=O)O)n1", "IC50": 7},
      {"compound": "COc1nc(N[C@@H](Cc2ccc(OCc3c(Cl)cccc3Cl)cc2)C(=O)O)nc(OC)n1", "IC50": 1500},
      {"compound": "CCCOc1nc(N[C@@H](Cc2ccc(NC(=O)c3c(Cl)cncc3Cl)cc2)C(=O)O)nc(OC)n1", "IC50": 45},
      {"compound": "COc1nc(N[C@@H](Cc2ccc(NC(=O)c3c(Cl)cncc3Cl)cc2)C(=O)O)nc(N2CCNCC2)n1", "IC50": 25},
      {"compound": "COc1nc(N[C@@H](Cc2ccc(NC(=O)c3c(Cl)cncc3Cl)cc2)C(=O)O)nc(OC)n1", "IC50": 8},
      {"compound": "COc1nc(N[C@@H](Cc2ccc(N(C)C(=O)c3c(Cl)cncc3Cl)cc2)C(=O)O)nc(OC)n1", "IC50": 5500},
      {"compound": "CCCOc1nc(N[C@@H](Cc2ccc(NC(=O)c3c(Cl)cncc3Cl)cc2)C(=O)O)nc(OCCC)n1", "IC50": 50},
      {"compound": "COc1nc(N[C@@H](Cc2ccc(NC(=O)c3c(Cl)cncc3Cl)cc2)C(=O)O)nc(N2CCC(C(=O)O)CC2)n1", "IC50": 6},
      {"compound": "COc1nc(N[C@@H](Cc2ccc(NC(=O)c3c(Cl)cccc3Cl)cc2)C(=O)O)nc(OC)n1", "IC50": 30},
      {"compound": "COc1nc(N[C@@H](Cc2ccc(NC(=O)c3c(Cl)cncc3Cl)cc2)C(=O)O)nc(N(C)C)n1", "IC50": 16},
      {"compound": "CC(=O)N1CSC[C@@H]1C(=O)N[C@@H](Cc1ccc(NC(=O)c2c(Cl)cncc2Cl)cc1)C(=O)O", "IC50": 0.6}
    ]},
    {"molecular_target": "T1, Integrin alpha-4/beta-1", "test": "Inhibition of VLA-4 expressed in Jurkat cell line, in a cell-based adhesion assay.", "outline": "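VLA-4-expressing Jurkat cells incubated 30 min at 37 °C with test compound on plates carrying human two-domain VCAM-1-Fc captured by anti-human Fc; after washing, adherent cells stained with Rose Bengal.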", "units": {"IC50": "nM"}, "values": [
      {"compound": "CCN(CC)c1nc(N[C@@H](Cc2ccc(NC(=O)c3c(Cl)cncc3Cl)cc2)C(=O)O)nc(OC)n1", "IC50": 1620},
      {"compound": "COc1nc(N[C@@H](Cc2ccc(NC(=O)c3c(Cl)cncc3Cl)cc2)C(=O)O)nc(Oc2ccccc2)n1", "IC50": 320},
      {"compound": "COc1nc(N[C@@H](Cc2ccc(NC(=O)c3c(F)cccc3C(F)(F)F)cc2)C(=O)O)nc(OC)n1", "IC50": 4600},
      {"compound": "COc1nc(N[C@@H](Cc2ccc(NC(=O)c3c(Cl)cncc3Cl)cc2)C(=O)O)nc(N2CCOCC2)n1", "IC50": 510},
      {"compound": "CCCNc1nc(N[C@@H](Cc2ccc(NC(=O)c3c(Cl)cncc3Cl)cc2)C(=O)O)nc(OC)n1", "IC50": 740},
      {"compound": "O=C(Nc1ccc(C[C@H](NC(=O)c2c(Cl)cncc2Cl)C(=O)O)cc1)c1c(Cl)cncc1Cl", "IC50": 0.5},
      {"compound": "COc1nc(NCCO)nc(N[C@@H](Cc2ccc(NC(=O)c3c(Cl)cncc3Cl)cc2)C(=O)O)n1", "IC50": 320},
      {"compound": "CCCOc1nc(N[C@@H](Cc2ccc(NC(=O)c3c(Cl)cncc3Cl)cc2)C(=O)O)nc(OC)n1", "IC50": 300},
      {"compound": "COc1nc(N[C@@H](Cc2ccc(NC(=O)c3c(Cl)cncc3Cl)cc2)C(=O)O)nc(N2CCNCC2)n1", "IC50": 1000},
      {"compound": "COc1nc(N[C@@H](Cc2ccc(NC(=O)c3c(Cl)cncc3Cl)cc2)C(=O)O)nc(OC)n1", "IC50": 900},
      {"compound": "CCCOc1nc(N[C@@H](Cc2ccc(NC(=O)c3c(Cl)cncc3Cl)cc2)C(=O)O)nc(OCCC)n1", "IC50": 740},
      {"compound": "COc1nc(N[C@@H](Cc2ccc(NC(=O)c3c(Cl)cncc3Cl)cc2)C(=O)O)nc(N2CCC(C(=O)O)CC2)n1", "IC50": 240},
      {"compound": "COc1nc(N[C@@H](Cc2ccc(NC(=O)c3c(Cl)cccc3Cl)cc2)C(=O)O)nc(OC)n1", "IC50": 4000},
      {"compound": "COc1nc(N[C@@H](Cc2ccc(NC(=O)c3c(Cl)cncc3Cl)cc2)C(=O)O)nc(N(C)C)n1", "IC50": 590},
      {"compound": "CC(=O)N1CSC[C@@H]1C(=O)N[C@@H](Cc1ccc(NC(=O)c2c(Cl)cncc2Cl)cc1)C(=O)O", "IC50": 0.5}
    ]}
  ]
}
